Experimental data: ChEMBL document CHEMBL1250497, “Synthesis and pharmacological study of 1-acetyl/propyl-3-aryl-5-(5-chloro-3-methyl-1-phenyl-1H-pyrazol-4-yl)-2-pyrazoline” (2010)

Tests used:
Format in all cases: functional
Rattus norvegicus [1] = experiment: Antiinflammatory activity in albino rat assessed as reduction of carrageenan-induced paw volume at 10 mg/kg, po administered 30 mins before carrageenan challenge measured after 120 mins by plethysmograph (reference value: 0.367 +/- 0.033 ml)
Procedure, shortened: (§1)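 Rats, six per group, were dosed orally at 10 mg/kg. Controls received 0.1 mL of 1% gum acacia; diclofenac sodium was the standard. After 30 min, 0.1 mL of 1% carrageenan in normal saline was injected sub-plantar into the right hind paw. Paw volume was read by plethysmograph at 0 h and at 30-150 min. Oedema is expressed as change versus control at matching times (±SE).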

Rattus norvegicus [2] = experiment: Antiinflammatory activity in albino rat assessed as reduction of carrageenan-induced paw volume at 10 mg/kg, po administered 30 mins before carrageenan challenge measured after 60 mins by plethysmograph (reference value: 0.333 +/- 0.033 ml); procedure, shortened: as §1
Rattus norvegicus [3] = experiment: Antiinflammatory activity in albino rat assessed as reduction of carrageenan-induced paw volume at 10 mg/kg, po administered 30 mins before carrageenan challenge measured after 30 mins by plethysmograph (reference value: 0.333 +/- 0.033 ml); procedure, shortened: as §1
Rattus norvegicus [4] = experiment: Analgesic activity in albino rat assessed as latency in reaction time required for thermal stimulus-induced tail flicking at 10 mg/kg, po after 60 mins
Procedure, shortened: (§2)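 Albino rats, 150-200 g, six per group, held in a restrainer. A 3-4 cm marked segment of tail was immersed in water at 55 °C. Tail withdrawal time (s) was recorded before dosing and at 30, 60 and 90 min after oral dosing at 10 mg/kg in 1% gum acacia. Cut-off was 30 s. Controls received vehicle only. Pentazocin was the reference.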

Rattus norvegicus [5] = experiment: Antiinflammatory activity in albino rat assessed as reduction of carrageenan-induced paw volume at 10 mg/kg, po administered 30 mins before carrageenan challenge measured after 150 mins by plethysmograph (reference value: 0.3667 +/- 0.033 ml); procedure, shortened: as §1
Rattus norvegicus [6] = experiment: Analgesic activity in albino rat assessed as latency in reaction time required for thermal stimulus-induced tail flicking at 10 mg/kg, po after 30 mins; procedure, shortened: as §2
Rattus norvegicus [7] = experiment: Antiinflammatory activity in albino rat assessed as reduction of carrageenan-induced paw volume at 10 mg/kg, po administered 30 mins before carrageenan challenge measured after 90 mins by plethysmograph (reference value: 0.3667 +/- 0.033 ml); procedure, shortened: as §1
Rattus norvegicus [8] = experiment: Analgesic activity in albino rat assessed as latency in reaction time required for thermal stimulus-induced tail flicking at 10 mg/kg, po after 90 mins; procedure, shortened: as §2

SMILES: CCC(=O)N1N=C(c2cccc([N+](=O)[O-])c2)CC1c1c(C)nn(-c2ccccc2)c1Cl (centres undefined)
- Activity (Rattus norvegicus [1]): 0.1 mL
- Activity (Rattus norvegicus [2]): 0.033 mL
- Activity (Rattus norvegicus [3]): 0.033 mL
- Time (Rattus norvegicus [4]): 3.067 s
- Activity (Rattus norvegicus [5]): 0.1 mL
- Time (Rattus norvegicus [6]): 2.767 s
- Activity (Rattus norvegicus [7]): 0.033 mL
- Time (Rattus norvegicus [8]): 4.333 s

SMILES: CC(=O)N1N=C(c2ccc(C)cc2)CC1c1c(C)nn(-c2ccccc2)c1Cl (centres undefined)
- Activity (Rattus norvegicus [1]): 0.033 mL
- Activity (Rattus norvegicus [2]): 0.1 mL
- Activity (Rattus norvegicus [3]): 0.0667 mL
- Time (Rattus norvegicus [4]): 4.567 s
- Activity (Rattus norvegicus [5]): 0.0667 mL
- Time (Rattus norvegicus [6]): 3.3 s
- Activity (Rattus norvegicus [7]): 0.0667 mL
- Time (Rattus norvegicus [8]): 5.467 s

SMILES: CCC(=O)N1N=C(c2ccc(OC)cc2)CC1c1c(C)nn(-c2ccccc2)c1Cl (centres undefined)
- Activity (Rattus norvegicus [1]): 0.1667 mL
- Activity (Rattus norvegicus [2]): 0.1667 mL
- Activity (Rattus norvegicus [3]): 0.1667 mL
- Time (Rattus norvegicus [4]): 4.633 s
- Activity (Rattus norvegicus [5]): 0.2 mL
- Time (Rattus norvegicus [6]): 4.667 s
- Activity (Rattus norvegicus [7]): 0.133 mL
- Time (Rattus norvegicus [8]): 4.4 s

SMILES: CCC(=O)N1N=C(c2ccc([N+](=O)[O-])cc2)CC1c1c(C)nn(-c2ccccc2)c1Cl (centres undefined)
- Activity (Rattus norvegicus [1]): 0 mL
- Activity (Rattus norvegicus [2]): 0.0667 mL
- Activity (Rattus norvegicus [3]): 0.0667 mL
- Time (Rattus norvegicus [4]): 3.533 s
- Activity (Rattus norvegicus [5]): 0.033 mL
- Time (Rattus norvegicus [6]): 3.1 s
- Activity (Rattus norvegicus [7]): 0.033 mL
- Time (Rattus norvegicus [8]): 3.933 s

SMILES: CC(C)=CCN1CC[C@]2(C)c3cc(O)ccc3C[C@H]1[C@H]2C [(+)-PENTAZOCINE]
- Time (Rattus norvegicus [4]): 5.6 s
- Time (Rattus norvegicus [6]): 2.9 s
- Time (Rattus norvegicus [8]): 6.4 s

SMILES: CC(=O)N1N=C(c2ccc([N+](=O)[O-])cc2)CC1c1c(C)nn(-c2ccccc2)c1Cl (centres undefined)
- Activity (Rattus norvegicus [1]): 0.0667 mL
- Activity (Rattus norvegicus [2]): 0.0667 mL
- Activity (Rattus norvegicus [3]): 0.1 mL
- Time (Rattus norvegicus [4]): 4.767 s
- Activity (Rattus norvegicus [5]): 0.1667 mL
- Time (Rattus norvegicus [6]): 3.467 s
- Activity (Rattus norvegicus [7]): 0.06 mL
- Time (Rattus norvegicus [8]): 5.267 s

SMILES: CCC(=O)N1N=C(c2ccc(Br)cc2)CC1c1c(C)nn(-c2ccccc2)c1Cl (centres undefined)
- Activity (Rattus norvegicus [1]): 0.2667 mL
- Activity (Rattus norvegicus [2]): 0.133 mL
- Activity (Rattus norvegicus [3]): 0.1667 mL
- Time (Rattus norvegicus [4]): 4.167 s
- Activity (Rattus norvegicus [5]): 0.2667 mL
- Time (Rattus norvegicus [6]): 3.8 s
- Activity (Rattus norvegicus [7]): 0.2 mL
- Time (Rattus norvegicus [8]): 4.5 s

SMILES: O=C([O-])Cc1ccccc1Nc1c(Cl)cccc1Cl.[Na+] [DICLOFENAC SODIUM]
- Activity (Rattus norvegicus [1]): 0.033 mL
- Activity (Rattus norvegicus [2]): 0.033 mL
- Activity (Rattus norvegicus [3]): 0.033 mL
- Activity (Rattus norvegicus [5]): 0.033 mL
- Activity (Rattus norvegicus [7]): 0.033 mL

SMILES: COc1ccc(C2=NN(C(C)=O)C(c3c(C)nn(-c4ccccc4)c3Cl)C2)cc1 (centres undefined)
- Activity (Rattus norvegicus [1]): 0.0667 mL
- Activity (Rattus norvegicus [2]): 0 mL
- Activity (Rattus norvegicus [3]): 0 mL
- Time (Rattus norvegicus [4]): 3.7 s
- Activity (Rattus norvegicus [5]): 0.1 mL
- Time (Rattus norvegicus [6]): 2.9 s
- Activity (Rattus norvegicus [7]): 0.1 mL
- Time (Rattus norvegicus [8]): 4.333 s

SMILES: CCC(=O)N1N=C(c2ccccc2)CC1c1c(C)nn(-c2ccccc2)c1Cl (centres undefined)
- Activity (Rattus norvegicus [1]): 0.367 mL
- Activity (Rattus norvegicus [2]): 0.333 mL
- Activity (Rattus norvegicus [3]): 0.2667 mL
- Time (Rattus norvegicus [4]): 2.7 s
- Activity (Rattus norvegicus [5]): 0.3667 mL
- Time (Rattus norvegicus [6]): 2.333 s
- Activity (Rattus norvegicus [7]): 0.433 mL
- Time (Rattus norvegicus [8]): 3.633 s

SMILES: CC(=O)N1N=C(c2ccc(Cl)cc2)CC1c1c(C)nn(-c2ccccc2)c1Cl (centres undefined)
- Activity (Rattus norvegicus [1]): 0.0667 mL
- Activity (Rattus norvegicus [2]): 0.0667 mL
- Activity (Rattus norvegicus [3]): 0.033 mL
- Time (Rattus norvegicus [4]): 3.067 s
- Activity (Rattus norvegicus [5]): 0.0667 mL
- Time (Rattus norvegicus [6]): 2.5 s
- Activity (Rattus norvegicus [7]): 0.033 mL
- Time (Rattus norvegicus [8]): 4.2 s

SMILES: CC(=O)N1N=C(c2ccc(Br)cc2)CC1c1c(C)nn(-c2ccccc2)c1Cl (centres undefined)
- Activity (Rattus norvegicus [1]): 0.1667 mL
- Activity (Rattus norvegicus [2]): 0.033 mL
- Activity (Rattus norvegicus [3]): 0.1 mL
- Time (Rattus norvegicus [4]): 4.733 s
- Activity (Rattus norvegicus [5]): 0.3 mL
- Time (Rattus norvegicus [6]): 3.967 s
- Activity (Rattus norvegicus [7]): 0.033 mL
- Time (Rattus norvegicus [8]): 4.833 s

SMILES: CC(=O)N1N=C(c2cccc([N+](=O)[O-])c2)CC1c1c(C)nn(-c2ccccc2)c1Cl (centres undefined)
- Activity (Rattus norvegicus [1]): 0.0667 mL
- Activity (Rattus norvegicus [2]): 0.0667 mL
- Activity (Rattus norvegicus [3]): 0.0667 mL
- Time (Rattus norvegicus [4]): 4.733 s
- Activity (Rattus norvegicus [5]): 0.133 mL
- Time (Rattus norvegicus [6]): 3.7 s
- Activity (Rattus norvegicus [7]): 0.033 mL
- Time (Rattus norvegicus [8]): 4.833 s

SMILES: CCC(=O)N1N=C(c2ccc(C)cc2)CC1c1c(C)nn(-c2ccccc2)c1Cl (centres undefined)
- Activity (Rattus norvegicus [1]): 0.3 mL
- Activity (Rattus norvegicus [2]): 0.133 mL
- Activity (Rattus norvegicus [3]): 0.0667 mL
- Time (Rattus norvegicus [4]): 3.733 s
- Activity (Rattus norvegicus [5]): 0.3 mL
- Time (Rattus norvegicus [6]): 2.9 s
- Activity (Rattus norvegicus [7]): 0.133 mL
- Time (Rattus norvegicus [8]): 4.6 s
